Source: PubChem (Broad Institute)
S100A4 inh HTS: blocks human S100A4 binding to myosin IIA peptide; AID 652163; hit rate 0.14% among 360,000; P26447; inhibition, % at 10.7 µM; S100A4/TAMRA-MyoIIA peptide fluorescence polarization;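 active = mean inhibition of at least 70% across replicates, with every replicate also reaching that level; inconclusive = mean inhibition reaches 70% but some replicates fall short; inactive = mean inhibition below 70%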
Target sequence (P26447 whole entry, looked up): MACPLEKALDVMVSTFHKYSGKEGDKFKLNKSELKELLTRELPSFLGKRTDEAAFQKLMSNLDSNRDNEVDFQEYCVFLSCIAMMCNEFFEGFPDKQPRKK
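Compound dosing: one dose per compound; test system: human S100A4 monomer with TAMRA-labelled myosin IIA peptide; probe or stimulus: TAMRA-labelled myosin IIA heavy-chain peptide probe, 5 nM; medium: HEPES buffer with Ca2+, pH 7.2; schedule: 5 min incubation before reading; benchmarks: neutral control DMSO, positive control TFP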
SIRT5 inh: sirtuin-5 (human) deacylase inhibition | AID 652115 | hit rate 1.1% among 330,000 | Purified SirT5, succinyl-peptide AMC, trypsin-coupled fluorescence | Q9NXA8 | inhibition, % at 15 µM; in the data active = inhibition above about 15%; inconclusive = no clear call, values can overlap the other calls
Target sequence (Q9NXA8 whole entry, looked up): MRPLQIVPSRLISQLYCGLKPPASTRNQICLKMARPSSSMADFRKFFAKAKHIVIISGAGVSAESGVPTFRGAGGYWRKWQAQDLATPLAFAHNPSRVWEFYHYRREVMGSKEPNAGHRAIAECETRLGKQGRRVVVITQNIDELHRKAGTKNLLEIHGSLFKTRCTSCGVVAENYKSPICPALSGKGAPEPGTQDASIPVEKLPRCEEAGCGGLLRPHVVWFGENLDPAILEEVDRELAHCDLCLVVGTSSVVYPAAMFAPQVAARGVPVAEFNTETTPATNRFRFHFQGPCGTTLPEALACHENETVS
PGC1a acetyl inh: lowers PGC1a acetylation signal in U2OS cells; AID 651687; hit rate 0.17% among 350,000; AlphaScreen anti-acetyl-lysine; with virally co-expressed GCN5 acetyltransferase; inhibition, % at 15.6 µM;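 active = every replicate shows inhibition of at least 40%; inconclusive = mean inhibition at least 40% but some replicate below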
DENV2 CPE: protects cells from dengue virus 2 cytopathic effect; hit rate 1.7% among 350,000; DENV2-infected cells, cytopathic effect rescue, plate reader; CPE inhibition, % at 9.99 µM; in the data active = CPE inhibition above about 20%, passing the limit was not always enough; inconclusive = no clear call, values can overlap the other calls; tested in BHK-21 cells
C2C12 statin: suppressors of simvastatin-induced myotoxicity in C2C12 myotubes | rescue of ATP level, % at 7.49 µM | ATP luminescence, 48 h; scaled: DMSO 0, geranylgeraniol control 100 | hit rate 0.78% among 330,000;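 active = mean ATP rescue above about 67%, or every replicate alone reaching that limit, limit read from the data, passing the limit was not always enough; inconclusive = no clear call, values can overlap the other calls; inactive = mean under the limit and some replicate under it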;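 also: myotubes were challenged with 10 µM simvastatin during compound exposure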
Large screens that a line does not name were inactive; ! = a repeat was not active. Compounds with a hit are over-represented: about 2.9% of the library has one in this group of screens.

O=C(COc1ccc(-n2ccnc2)cc1)Nc1cccc(Cl)c1	SIRT5 inh 22.5 (no result: C2C12 statin)
CSc1cccc(CN2CCN(Cc3ccc(F)c(F)c3)C(CCO)C2)c1 (stereo unspecified)	SIRT5 inh 16 (no result: DENV2 CPE)
COCCC(=O)NC12CC3CC(CC(C3)C1)C2	none (no result: S100A4 inh HTS, SIRT5 inh, DENV2 CPE)
C[C@@H]1CN([C@@H](C)CO)C(=O)Cc2cc(NS(=O)(=O)c3ccccc3)ccc2O[C@H]1CN(C)C(=O)Nc1ccc(F)cc1	DENV2 CPE 36.3
O=C1CN(Cc2ccccc2)C[C@H]2[C@@H](c3ccc(-c4ccccc4)cc3)[C@H](CO)N12	none (no result: C2C12 statin)
C[C@H](CO)N1C[C@H](C)[C@H](CN(C)Cc2ccc(C(=O)Nc3ccccc3N)cc2)Oc2c(NC(=O)C3CCCCC3)cccc2C1=O	DENV2 CPE inconclusive
C[C@@H]1CCCCO[C@@H](CN(C)S(=O)(=O)c2ccc(F)cc2)[C@H](C)CN([C@H](C)CO)C(=O)c2cc(NC(=O)Nc3ccc(C(F)(F)F)cc3)ccc2O1	SIRT5 inh 15 (no result: C2C12 statin)
Cc1cc(C)cc(NC(=O)Cn2nnc(C(=O)NCc3ccc(F)cc3)c2N)c1	SIRT5 inh 15.6, C2C12 statin 119.6
O=C(/C=C/c1ccccc1)NCCc1ccc2c(c1)OCCO2	DENV2 CPE 59.2 (no result: PGC1a acetyl inh, C2C12 statin)
C[C@@H]1CCCCO[C@@H](CN(C)Cc2ccccc2)[C@@H](C)CN([C@H](C)CO)C(=O)c2cc(NC(=O)Nc3cccc4ccccc34)ccc2O1	DENV2 CPE 21.0!
C[C@@H]1CN([C@H](C)CO)C(=O)CCCn2nncc2CO[C@@H]1CN(C)Cc1cccnc1	none (no result: S100A4 inh HTS, SIRT5 inh, DENV2 CPE)
OC[C@H]1[C@H](c2ccc(-c3ccc(F)cc3)cc2)[C@@H]2CN(Cc3cccnc3)CCCCN12	none
COc1ccc(S(=O)(=O)Nc2ccc3c(c2)C(=O)N([C@@H](C)CO)C[C@@H](C)[C@H](CN(C)C(=O)Nc2c(C)noc2C)OCCCC[C@@H](C)O3)cc1	none
Cc1cccc(C)c1NC(=O)/C(C#N)=C/c1cccs1	C2C12 statin 84.2 (no result: S100A4 inh HTS, SIRT5 inh, DENV2 CPE)
C[C@@H]1CCCCO[C@@H](CN(C)C(=O)c2ccccc2)[C@@H](C)CN([C@@H](C)CO)C(=O)c2cc(NS(=O)(=O)c3ccc(Cl)cc3)ccc2O1	DENV2 CPE 21 (no result: C2C12 statin)
CCC(=O)Nc1cccc(-c2nc3ccc(C)cc3o2)c1	none
C[C@@H]1CN([C@@H](C)CO)S(=O)(=O)c2ccc(C#C[C@@H](C)O)cc2O[C@@H]1CN(C)Cc1ccc(-c2ccccc2)cc1	SIRT5 inh 24
C[C@H]1CN([C@@H](C)CO)C(=O)c2cccc(NC(=O)Nc3ccccc3)c2O[C@@H]1CN(C)C(=O)NC1CCCCC1	none
N#CC[C@H](c1ccccc1)N1CCN(Cc2ccccc2)CCC1=O	DENV2 CPE 60 (no result: SIRT5 inh)
CCCCCNC(=O)C1CC=CCC1C(=O)O (stereo unspecified)	C2C12 statin 124.8 (no result: S100A4 inh HTS, SIRT5 inh, DENV2 CPE)
COc1ccccc1-c1ccc2c(c1)O[C@@H](CN(C)Cc1ccc3c(c1)OCO3)[C@@H](C)CN([C@H](C)CO)S2(=O)=O	SIRT5 inh 17.2
O=C(Nc1cccc(O)c1)c1ccc(S(=O)(=O)N2CCCCCC2)cc1	none
COc1ccc(/C=N/Nc2nncn2N)cc1Br	PGC1a acetyl inh 68.6, DENV2 CPE inconclusive
C[C@H]1CN([C@@H](C)CO)C(=O)Cc2cc(NC(=O)CCCN(C)C)ccc2O[C@H]1CN(C)S(=O)(=O)c1ccc(Cl)cc1	none
C[C@H]1CN([C@@H](C)CO)C(=O)c2cc(NC(=O)CCN3CCOCC3)ccc2O[C@@H]1CN(C)S(=O)(=O)c1ccc(Cl)cc1	none
O=C1CN(C(=O)NCC(=O)N[C@H](C(=O)O)c2ccccc2)c2ccccc2N1	SIRT5 inh 18.0 (no result: PGC1a acetyl inh)
CO[C@@H]1CN(C)C(=O)c2cc(NS(=O)(=O)c3cccc(F)c3)ccc2OC[C@H](C)N(C(=O)Cc2cccnc2)C[C@@H]1C	none
COc1ccc(COC(=O)C2=C(C)NC(=O)NC2c2ccccc2F)cc1 (stereo unspecified)	DENV2 CPE 39.0
C[C@H]1CN([C@@H](C)CO)S(=O)(=O)c2ccc(C3=CCCC3)cc2O[C@@H]1CN(C)C(=O)Cc1ccncc1	DENV2 CPE 30.8
COc1ccc(-c2c(-c3cc(OC)cc(OC)c3)n(C)c3ccc(Br)cc23)cc1	DENV2 CPE 31.9 (no result: SIRT5 inh, PGC1a acetyl inh)
O=S(=O)(Cc1ccccc1)NCC[C@H]1CC[C@H](NS(=O)(=O)c2ccccc2)[C@@H](CO)O1	none
C[C@H]1CCCCO[C@H](CN(C)Cc2ccncc2)[C@@H](C)CN([C@@H](C)CO)C(=O)c2cc(NS(C)(=O)=O)ccc2O1	none
CCS(=O)(=O)N1CCCCN2[C@H](C1)[C@@H](c1ccc(-c3ccccc3)cc1)[C@@H]2CO	SIRT5 inh 16
COc1ccc(C2Nc3ccccc3C(=O)N2NS(C)(=O)=O)c(OC)c1 (stereo unspecified)	SIRT5 inh 15.1 (no result: PGC1a acetyl inh)
C[C@@H]1CCCCO[C@@H](CN(C)Cc2ccc3c(c2)OCO3)[C@@H](C)CN([C@H](C)CO)C(=O)c2cc(NS(=O)(=O)c3cccs3)ccc2O1	none (no result: S100A4 inh HTS, SIRT5 inh, C2C12 statin)
COc1ccc(S(=O)(=O)N(C)C[C@H]2Oc3ccc(NC(=O)NC4CCCCC4)cc3C(=O)N([C@H](C)CO)C[C@H]2C)cc1	none
O=[N+]([O-])c1cccc(/C=N/Nc2ccccn2)c1	none (no result: PGC1a acetyl inh, C2C12 statin)
C[C@H](CO)N1C[C@H](C)[C@@H](CN(C)C(=O)Cc2ccccc2)OCCCC[C@H](C)Oc2ccc(NC(=O)Nc3cccc4ccccc34)cc2C1=O	DENV2 CPE 23.6 (no result: C2C12 statin)
C[C@H]1CN([C@@H](C)CO)S(=O)(=O)c2ccc(Br)cc2O[C@H]1CN(C)Cc1ccc(F)cc1	DENV2 CPE 41!
COc1ccc(S(=O)(=O)N2CCCC2C(=O)NCC(=O)Nc2cccc(Cl)c2C)cc1 (stereo unspecified)	DENV2 CPE 70 (no result: PGC1a acetyl inh)
CCOC(=O)Cc1csc(NC(=O)c2cc(C)cc(C)c2)n1	SIRT5 inh 15.9
CCn1c(SCC(=O)Nc2ccc(OC)cc2)nc2nc3c(cc2c1=O)CCCC3	SIRT5 inh 16 (no result: C2C12 statin)
O=C(Nc1ccc(S(=O)(=O)N2CCC(C(=O)NC3CCCCC3)CC2)cc1)c1ccco1	C2C12 statin 179 (no result: S100A4 inh HTS, SIRT5 inh, DENV2 CPE)
O=C1C(Cl)=C(N2CCCC2)C(=O)N1c1ccc(F)cc1	none
O=C(N/N=C/c1ccc([N+](=O)[O-])o1)c1ccncc1	none (no result: C2C12 statin)
COc1ccc(C(C)(O)c2nc(-c3ccc(OC)c(OC)c3)cs2)cc1 (stereo unspecified)	none (no result: PGC1a acetyl inh)
CCCN1Cc2cccc(C(=O)Nc3ccc4c(c3)OCO4)c2C1=O	none (no result: S100A4 inh HTS, SIRT5 inh, DENV2 CPE)
O=C(C[C@H]1CC[C@H]2[C@@H](COC[C@@H](O)CN2Cc2cccc(C(F)(F)F)c2)O1)NCc1ccc(F)cc1	DENV2 CPE 111
O=C(O)C(C(=O)/C=C/c1ccco1)=C1SCCS1	C2C12 statin 68.3 (no result: S100A4 inh HTS, SIRT5 inh, DENV2 CPE)
O=C(O)C1CSC(c2coc3ccccc3c2=O)N1 (stereo unspecified)	none (no result: PGC1a acetyl inh, C2C12 statin)
Cc1cccc(CSCC(=O)NCc2ccc(S(N)(=O)=O)cc2)c1	SIRT5 inh 15.2
C[C@@H]1CCCCO[C@H](CN(C)S(=O)(=O)c2ccc(Cl)cc2)[C@H](C)CN([C@H](C)CO)C(=O)c2cc(NS(=O)(=O)c3cn(C)cn3)ccc2O1	none (no result: C2C12 statin)
Cc1ccccc1NC(=O)c1onc2c1CCCC2	C2C12 statin 140 (no result: S100A4 inh HTS, SIRT5 inh, DENV2 CPE)
CC(C)C#Cc1cnc2c(c1)C(=O)N([C@@H](C)CO)C[C@@H](C)[C@@H](CN(C)C(=O)Nc1ccc(F)cc1)O2	S100A4 inh HTS inconclusive
